CXCR6 inh – inhibitors of human CXCR6 receptor. O00574. CHO-K1 PathHunter CXCR6 beta-arrestin, luminescence. inhibition, % at 20 µM. 360,000 tested, 0.36% active. AID 602244; in the data active = inhibition above about 34%, passing the limit was not always enough;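 note: antagonist mode with CXCL16 agonist at 10 nM final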
Target sequence (O00574 whole entry, looked up): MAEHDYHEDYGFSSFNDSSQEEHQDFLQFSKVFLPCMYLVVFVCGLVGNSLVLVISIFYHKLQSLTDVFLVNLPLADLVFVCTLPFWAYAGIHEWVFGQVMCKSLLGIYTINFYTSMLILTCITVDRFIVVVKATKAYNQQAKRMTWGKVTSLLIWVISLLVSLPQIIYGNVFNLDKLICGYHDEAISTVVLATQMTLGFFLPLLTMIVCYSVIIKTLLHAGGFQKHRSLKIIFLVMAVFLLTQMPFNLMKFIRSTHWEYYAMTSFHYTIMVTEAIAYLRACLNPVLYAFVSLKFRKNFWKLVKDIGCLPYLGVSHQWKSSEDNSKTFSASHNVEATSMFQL
iPSC survival up – increases survival of single human iPS cells | 360,000 tested, 0.044% active | survival enhancement, % at 20 µM | hiPSC single-cell survival, ATPlite luminescence; 100% = ROCK inhibitor wells, 0% = DMSO; in the data active = survival enhancement above about 18%;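 note: cells exposed to compounds for 16 hours before the ATP read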
APJ ag – agonists of human APJ apelin receptor; activation, % at 20 µM; CHO-K1 APJ PathHunter beta-arrestin, luminescence; 0% DMSO wells, 100% apelin; P35414; 330,000 tested, 0.11% active;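 active = activation more than six SD over the plate average, tested at 20 µM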
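Assay system – PathHunter CHO-K1 APJ (AGTRL-1) beta-arrestin reporter cells · Compound – one dose, 20 µM compound, 1% DMSO · Timing – compound 90 min 25 °C, reagent 1 h · Measured by – luminescence from split beta-galactosidase complementation, Galacton Star/Emerald II substrate · Measure – beta-arrestin recruitment to APJ as agonist activity, luminescent signal · Benchmarks – DMSO vs Apelin-13 10 nM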
CCR6 antagonist – CCR6 (human) receptor antagonism. P51684. CHO-K1 CCR6 PathHunter beta-arrestin, luminescence, CCL20-stimulated. inhibition, % at 20 µM. 340,000 tested, 0.49% active;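 active = compounds whose inhibition of the agonist-driven luminescence signal at 20 µM reaches about 50%, limit read from the data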;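 note: cells stimulated with CCL20 at 14 nM final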
APJ antag – APJ receptor antagonism. P35414. inhibition, % at 20 µM. CHO-K1 APJ beta-arrestin complementation, luminescence. 330,000 tested, 0.32% active;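 active = inhibition above about 40% at 20 µM, limit read from the data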;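 note: cells challenged with 10 nM apelin-13 agonist together with compound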
EBI2 antag – antagonists of human EBI2 receptor; inhibition, % at 5 µM; EBI2 beta-arrestin recruitment, luminescence, 7a,25-OHC stimulated; 360,000 tested, 0.81% active; in the data active = inhibition above about 38%;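 note: enzyme fragment complementation signal reports receptor beta-arrestin coupling in cells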
EBI2 antag conf – EBI2 (human) antagonism, single concentration confirmation | shares compounds with EBI2 antag | EBI2 beta-arrestin luminescence, 7a,25-OHC antagonism | inhibition, % at 5 µM | 2,400 tested, 29% active | AID 651997;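 active = inhibition of at least 50%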
EBI2 agonist – EBI2 agonism counter-screen. AID 652000. shares compounds with EBI2 antag. EBI2-expressing cells, agonist mode, luminescence, 60 min; 0% vehicle, 100% 7α,25-dihydroxycholesterol control. activation, % at 5 µM. 2,400 tested, under 10 active;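 active = activation of at least 50%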
bGal cs – beta-galactosidase inhibition counter-screen. shares compounds with EBI2 antag. purified beta-galactosidase, luminescent Galacton Star, 15 min. inhibition, % at 5 µM. 2,400 tested, 1% active;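 active = replicate-average signal at least 3 plate SD below neutral wells, shown as high inhibition, flagging enzyme-inhibiting false positives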;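 note: higher means stronger loss of beta-gal luminescence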
Hits are given with their value; - = inactive; . = not tested or not shown. Only some compounds are listed: those with a hit (about 1.5% of all), similar ones and a draw of the others.

SMILES	CXCR6 inh	iPSC survival up	APJ ag	CCR6 antagonist	APJ antag	EBI2 antag	EBI2 antag conf	EBI2 agonist	bGal cs
CC(=O)O[C@H]1CC[C@@]2(C)C(CCC3C2CC[C@]2(C)OC(=O)CCC32)C1 (stereo partly drawn)	-	-	-	-	-	-	.	.	.
O=c1[nH]c(CN2CCN(S(=O)(=O)c3ccc(Cl)cc3)CC2)nc2cc(Cl)ccc12	-	-	-	-	-	89	69	-	-
COc1ccc(-c2ncncc2-c2ccc(OC)c(OC)c2)c(O)c1	-	-	-	-	-	-	.	.	.
CCn1c(SCC(=O)NNC(=O)Cc2ccccc2)nnc1-c1ccccc1	-	-	-	-	-	-	.	.	.
CN1CCN(S(=O)(=O)c2ccc(F)cc2)CC1	-	-	.	.	.	-	.	.	.
CC(=O)Nc1ccc(Nc2nc(-c3sc(C)nc3C)cs2)cc1	-	-	-	-	-	-	.	.	.
CCOC(=O)C(C)C1(O)c2ccccc2-c2ncccc21 (stereo not drawn)	-	-	-	-	-	-	.	.	.
Cc1cc(C)cc(OCCNC(=O)c2ccc(Br)cc2)c1	-	-	-	-	-	-	.	.	.
COC(=O)C1CCN(C(=O)/C=C/c2ccc3c(c2)OCO3)CC1	-	-	-	-	-	57	-	-	-
O=C(c1cc2cc(Br)ccc2o1)N1CCN(c2ccccc2)CC1	-	-	-	-	-	53	-	-	-
O=C(/C=C/c1ccc(Br)cc1)c1ccc(NC(=O)c2ccco2)cc1	-	-	-	-	-	42.9	-	-	-
CCC(=O)N(c1nnc(SCC(=O)Nc2ccccc2Cl)s1)C1CC1	-	-	-	-	-	-	.	.	.
COc1ccc(OCCNc2cc(N3CCOCC3)ccc2[N+](=O)[O-])cc1	-	-	-	-	-	-	.	.	.
CCOc1cc(/C=N/NC(=O)COc2nc(C)cc(COC)c2C#N)ccc1O	-	-	-	-	-	62	-	-	-
COc1ccc(-n2cc(-c3ccc(Br)cc3)[nH]c2=S)cc1	-	-	-	-	-	79.0	51.6	-	-
Cc1nc(N2CCCCC2)c2c(C)c(C(=O)Nc3cccc(C(F)(F)F)c3)sc2n1	-	-	-	-	-	53	-	-	-
CN(Cc1ccc(Cl)c(Cl)c1)C(=O)c1cccc(S(=O)(=O)N2CCN(Cc3ccccc3)CC2)c1	-	-	-	-	-	58	-	-	-
COc1ccc(-n2c(Cc3cccn3C)nnc2SCC(=O)Nc2ccccc2OC)cc1	-	-	-	-	-	45	-	-	-
CCOc1ccc(N(CC(=O)Nc2c(C)n(C)n(-c3ccccc3)c2=O)S(=O)(=O)c2ccc(F)cc2)cc1	-	-	-	-	-	-	.	.	.
COc1ccc(-n2c(Cc3cccn3C)nnc2SCC(=O)NCc2ccccc2Cl)cc1	-	-	-	-	-	56	-	-	-
COc1ccc(CCNC(=O)C23CN(Cc4ccccc4)CC2C(c2cccc([N+](=O)[O-])c2)=NO3)cc1 (stereo not drawn)	-	-	-	-	-	52	-	-	-
O=C(OCC(=O)N1CCN(c2ccc(F)cc2)CC1)c1cnc2ccccc2n1	-	-	-	-	-	-	.	.	.
Cc1cc(C(=O)NCCc2ccc(S(N)(=O)=O)cc2)c(C)o1	-	-	-	-	-	-	.	.	.
Cc1ccc(C(=O)N2CCN(Cc3ccc4c(c3)OCO4)CC2)cc1C	-	-	-	-	-	-	.	.	.
C=CCc1cccc(/C=N/NC(=O)C(=O)Nc2ccc(C)cc2)c1O	-	-	-	-	-	-	.	.	.
SMILES	CXCR6 inh	iPSC survival up	APJ ag	CCR6 antagonist	APJ antag	EBI2 antag	EBI2 antag conf	EBI2 agonist	bGal cs
CCN1C(=O)c2ccc(C(=O)NCc3ccc4c(c3)OCO4)cc2C1=O	-	-	-	-	-	-	.	.	.
O=C(CSc1nc2ccc(Nc3nc(N4CCCC4)nc(N4CCCC4)n3)cc2s1)NCc1ccco1	-	-	-	-	-	49	-	-	-
Cc1nn(-c2ccccc2)c(N)c1-c1ccccc1	-	-	-	-	-	-	.	.	.
COc1ccc(OCC(=O)N2CCN(C(=O)c3ccccc3)CC2)cc1	-	-	-	-	-	77	74	-	-
Cc1nc(N2CCCCC2C)c2c(C)c(C(=O)Nc3cccc(C(F)(F)F)c3)sc2n1 (stereo not drawn)	-	-	-	-	-	76	-	-	-
Cc1[nH]c2ccc(C(=O)N3CCN(c4ccc(F)cc4)CC3)cc2c1C	-	-	-	-	-	78	72	-	-
CC(=O)N1N=C(c2ccccc2)CC1c1cn(Cc2ccccc2)c2ccccc12 (stereo not drawn)	-	-	-	-	-	49.4	-	-	-
Cc1cc(Br)ccc1OCC(=O)NNC(=O)Cc1ccccc1	-	-	-	-	-	46	-	-	-
Cc1cc(C)c(S(=O)(=O)N2CCN(C(=O)c3c(C)nn(-c4ccccc4)c3Cl)CC2)c(C)c1	-	-	.	-	.	-	.	.	.
O=C(COC(=O)/C=C/c1cccs1)NC(c1ccccc1)c1ccccc1	-	-	-	-	-	62	-	-	-
COC(=O)Cc1ccc(NC(=O)c2ccc3c(c2)C(=O)N(CC2CCCO2)C3=O)cc1 (stereo not drawn)	-	-	-	-	-	-	.	.	.
Cc1ccc2nc(-c3ccccc3Cl)cc(C(=O)Nc3cc(C)on3)c2c1	-	-	-	-	-	60	-	-	-
Cc1ccc(Nc2c(-c3ccccc3O)nc3cnccn23)cc1	-	-	-	-	-	57	-	-	-
CC1CCCCC12NC(=O)N(CC(=O)Nc1nccs1)C2=O (stereo not drawn)	-	-	-	-	-	-	.	.	.
O=C(/C=C/c1ccc2c(c1)OCO2)N1CCN(c2n[nH]c(=O)[nH]c2=O)CC1	-	-	-	-	-	-	.	.	.
O=C(Nc1ccccc1)Nc1nc(-c2ccccc2)cs1	-	-	-	-	-	-	.	.	.
CC(C)(C)OC(=O)NCc1ccc(CNC(=O)c2nc[nH]c2C(=O)N2CCN(c3ccccc3)CC2)cc1	-	-	-	-	-	-	.	.	.
Cc1ccccc1OCC(=O)N1CCC2(CC1)CC(=O)c1ccccc1O2	-	-	-	-	-	-	.	.	.
Cc1ccc(CN2CCC(c3cc(-c4ccc(Cl)cc4)n[nH]3)CC2)cc1	-	-	-	-	-	65	-	-	-
